The results in this text go back to ChEMBL document CHEMBL5032505, “Design, Synthesis, and Activity Evaluation of Stereoconfigured Tartarate Derivatives as Potential Anti-inflammatory Agents In Vitro and In Vivo” (J Med Chem, 2021).

Activity calls are given as the source filed them.

The target in data set [1] is Prostaglandin G/H synthase 1 (Homo sapiens) (UniProt P23219). Briefly: Inhibition of COX1 in human whole blood assessed as reduction in calcium ionophore-stimulated TXB2 production by ELISA. It is filed as tissue-based. In general terms: An ELISA detects its analyte on a solid surface through an enzyme-linked reagent.
The subject of data set [2] is Mus musculus. In words: Analgesic activity in Swiss albino mouse assessed as inhibition of acetic acid-induced writhing at 5 mg/kg, ip administered 30 mins prior to acetic acid challenge and measured after 30 mins relative to control. It counts as functional. Details: scale not given: the % may be the effect or the level left. The conditions noted are these: time 60 min, 1 h. In outline:
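Mice pretreated i.p. with indomethacin (10 mg/kg) or test compound (5 mg/kg) 30 min before 0.6% v/v acetic acid injection. Control group also received acetic acid. Animals placed in a transparent box and abdominal writhings counted for 30 min. Six animals per group, one-way ANOVA with Tukey's test, mean ± SEM.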

The subject of data set [3] is Mus musculus. In words: Antiinflammatory activity in Swiss albino mouse model of carrageenan-induced paw edema assessed as reduction in paw thickness at 5 mg/kg, administered 30 mins prior to carrageenan challenge and measured upto 360 mins relative to control. It counts as functional. Details: scale not given: the % may be the effect or the level left. Particulars: time 390 min, 6.5 h. In outline:
(§1)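 100 μL freshly prepared 1% carrageenan injected into the subplantar hind paw, with indomethacin (10 mg/kg) or test compound given 30 min before. Dose–response arm used 0.5, 2.5, 5, 10, 20 mg/kg. Six animals per group. Paw thickness (mm) read at 15, 30, 60, 120, 180, 240, 300, 360 min. Result expressed as % decrease versus control.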
Background: In the carrageenan paw model, swelling and tenderness develop within hours.

Data set [4] has as its system Mus musculus. Briefly: Antiinflammatory activity against Swiss albino mouse assessed as reduction in carragenan-induced paw edema at 0.5 mg/kg treated 30 mins prior to carrageenan challenge and measured upto 360 mins relative to control. The conditions noted are these: time 390 min, 6.5 h. It is filed as functional. On the set-up: scale not given: the % may be the effect or the level left. In outline: as §1

Data set [5] relates to Mus musculus. In words: Antiinflammatory activity against Swiss albino mouse assessed as reduction in carragenan-induced paw edema at 2.5 mg/kg treated 30 mins prior to carrageenan challenge and measured upto 360 mins relative to control. It counts as functional. Details: scale not given: the % may be the effect or the level left. The conditions noted are these: time 390 min, 6.5 h. In outline: as §1

Data set [6] in a line: Half life in Swiss albino mouse at 10 mg/kg, ip measured upto 24 hrs by LC-MS analysis. It counts as ADME, organism-based. Particulars: in vivo. In outline:
(§2)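 Swiss albino mice (25−35 g), either sex, 10 groups of three. 10 mg/kg suspended in 0.1% CMC, given i.p. Ketamine anaesthesia (50 mg/kg i.p.). Jugular vein blood taken at 30, 45, 60 min and 2, 3, 4, 6, 8, 11, 24 h into heparinised tubes, triplicate samples per time point.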

Data set [7] can be described thus: Tmax in Swiss albino mouse at 10 mg/kg, ip measured upto 24 hrs by LC-MS analysis. It is filed as ADME, organism-based. The conditions noted are these: in vivo. In outline: as §2
Data set [8] in a line: Cmax in Swiss albino mouse at 10 mg/kg, ip measured upto 24 hrs by LC-MS analysis. It counts as ADME, organism-based. Details: route intraperitoneal, dose 10 mg/kg, time <=24. Particulars: in vivo. In a few lines: as §2
For data set [9], the system named is Glycine max. In words: Binding affinity to soybean 5-LOX assessed as change in entropy by isothermal titration calorimetry. In a few lines:
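ITC at 25 °C in 0.1 M Tris buffer. Ligand at 100 μM in DMSO:Tris (1:9) titrated from a syringe stirred at 500 rpm into enzyme in the sample cell, 120 s spacing. 40 × 1 μL injections, except COX-1 at 20 × 2 μL. Buffer-only control titrations were subtracted.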
A general note: In ITC the heat of successive injections is recorded.

In data set [10] the test system is Mus musculus. Briefly: Analgesic activity in Swiss albino mouse assessed as inhibition of acetic acid-induced writhing at 5 mg/kg, ip preincubated for 30 mins with L-arginine followed by compound addition for 30 mins prior to acetic acid challenge and measured after 30 mins. It counts as functional, organism-based. Particulars: time 60.0 min.
Data set [11] deals with Mus musculus. Briefly: Analgesic activity in Swiss albino mouse assessed as inhibition of acetic acid-induced writhing at 5 mg/kg, ip preincubated for 30 mins with L-NIL followed by compound addition for 30 mins prior to acetic acid challenge and measured after 30 mins. It counts as functional, organism-based. Particulars: time 60.0 min.
Data set [12] has as its system Mus musculus. Briefly: Sedative activity in Swiss albino mouse at 300 mg/kg, po after 2 hrs. It counts as ADME, organism-based. Particulars: in vivo. In a few lines:
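Acute oral toxicity in Swiss albino mice fasted 4 h, three per group, vehicle control group alongside. Single 300 mg/kg oral dose, continuous observation for 4 h, then periodic checks over 14 days.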

Data set [13] concerns the target T1, Prostaglandin G/H synthase 1 (Ovis aries) (UniProt P05979).
T1 sequence (whole entry): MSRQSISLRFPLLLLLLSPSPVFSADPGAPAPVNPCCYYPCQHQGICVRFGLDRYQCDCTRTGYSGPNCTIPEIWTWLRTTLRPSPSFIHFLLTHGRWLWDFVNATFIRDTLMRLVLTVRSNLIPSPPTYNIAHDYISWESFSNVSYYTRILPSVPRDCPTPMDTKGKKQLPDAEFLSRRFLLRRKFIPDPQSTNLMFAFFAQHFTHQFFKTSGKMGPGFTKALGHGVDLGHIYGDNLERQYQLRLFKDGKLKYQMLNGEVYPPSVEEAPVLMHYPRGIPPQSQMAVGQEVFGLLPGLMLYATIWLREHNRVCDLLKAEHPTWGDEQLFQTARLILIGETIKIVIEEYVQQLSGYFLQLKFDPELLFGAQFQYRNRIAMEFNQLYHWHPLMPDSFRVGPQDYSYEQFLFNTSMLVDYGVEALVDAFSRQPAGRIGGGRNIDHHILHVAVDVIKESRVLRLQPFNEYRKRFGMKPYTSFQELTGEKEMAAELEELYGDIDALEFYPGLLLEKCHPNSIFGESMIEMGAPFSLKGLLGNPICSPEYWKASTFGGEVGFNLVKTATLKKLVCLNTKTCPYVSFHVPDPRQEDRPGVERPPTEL

The target in data set [14] is T2, Prostaglandin G/H synthase 2 (Homo sapiens) (UniProt P35354).
T2 sequence (whole entry): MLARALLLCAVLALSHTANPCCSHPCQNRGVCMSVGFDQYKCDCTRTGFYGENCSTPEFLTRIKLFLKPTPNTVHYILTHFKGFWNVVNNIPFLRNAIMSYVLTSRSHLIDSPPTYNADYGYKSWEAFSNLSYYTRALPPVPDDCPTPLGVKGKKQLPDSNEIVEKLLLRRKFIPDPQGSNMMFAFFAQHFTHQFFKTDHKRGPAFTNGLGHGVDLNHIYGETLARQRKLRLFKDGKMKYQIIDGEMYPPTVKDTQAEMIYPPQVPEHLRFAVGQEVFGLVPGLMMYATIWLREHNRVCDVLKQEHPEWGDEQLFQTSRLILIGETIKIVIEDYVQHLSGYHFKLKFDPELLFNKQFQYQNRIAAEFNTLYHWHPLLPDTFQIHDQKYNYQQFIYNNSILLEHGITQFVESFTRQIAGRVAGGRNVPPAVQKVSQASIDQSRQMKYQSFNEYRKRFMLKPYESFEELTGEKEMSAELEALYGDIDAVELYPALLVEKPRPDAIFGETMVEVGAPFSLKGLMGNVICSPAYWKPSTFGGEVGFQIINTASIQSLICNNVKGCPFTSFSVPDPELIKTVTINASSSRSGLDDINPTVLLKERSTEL

For data set [15], the system named is Glycine max.
The target of data set [16] is T2, Prostaglandin G/H synthase 2 (Homo sapiens). The source holds these as a separate data set.
Data set [17] addresses T1, Prostaglandin G/H synthase 1 (Ovis aries). The source holds these as a separate data set.
The target in data set [18] is T2, Prostaglandin G/H synthase 2 (Homo sapiens). This is another data set of the same source.
Data set [19] deals with Glycine max. The source holds these as a separate data set.

Chain of Prostaglandin G/H synthase 1 (Homo sapiens) (P23219 whole entry): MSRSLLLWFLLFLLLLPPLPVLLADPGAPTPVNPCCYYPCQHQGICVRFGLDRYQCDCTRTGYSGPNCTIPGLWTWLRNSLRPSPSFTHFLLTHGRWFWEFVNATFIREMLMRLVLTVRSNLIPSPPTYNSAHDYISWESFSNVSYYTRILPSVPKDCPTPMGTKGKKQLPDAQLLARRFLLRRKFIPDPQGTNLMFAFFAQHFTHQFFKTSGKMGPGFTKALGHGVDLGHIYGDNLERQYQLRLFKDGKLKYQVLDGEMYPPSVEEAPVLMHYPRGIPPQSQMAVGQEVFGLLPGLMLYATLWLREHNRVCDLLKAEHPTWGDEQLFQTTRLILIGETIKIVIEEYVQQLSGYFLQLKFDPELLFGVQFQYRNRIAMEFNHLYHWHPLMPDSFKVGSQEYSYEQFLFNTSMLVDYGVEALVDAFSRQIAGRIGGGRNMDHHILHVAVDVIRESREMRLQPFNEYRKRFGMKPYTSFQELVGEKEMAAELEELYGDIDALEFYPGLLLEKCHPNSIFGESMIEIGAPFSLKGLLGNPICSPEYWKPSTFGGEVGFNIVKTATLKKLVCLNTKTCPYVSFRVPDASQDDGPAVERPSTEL

The term half-life denotes the time needed for the level to fall by half in the phase considered. As usually defined, the Tmax is the time from dosing to the highest level. In general, Cmax refers to the highest concentration seen after dosing. In the case of `O=C(O)Cn1nncc1CO[C@@H](C(=O)O)[C@@H](OCc1cnnn1CC(=O)O)C(=O)O`, the Activity was 1.6 ng/mL in data set [1]; 65% with Mus musculus [2]; 33% with Mus musculus [3]; 2% with Mus musculus [4]; 5.4% with Mus musculus [5]; “Non-Toxic” in the data set on Mus musculus [12]. The compound also had a half-life in data set [6] of 8.74 h. For the same compound, in data set [7], the Tmax turned out to be 1 h. In [8], the Cmax was found to be 26000 ng/mL. Moreover, the TdeltaS in the data set with Glycine max [9] is -2.99 kcal/mol. For the same compound, the result with Mus musculus [10] and in the data set with Mus musculus [11] was Active. For the same compound, the Ka in data set [13] is 1.64 10^3/M; in data set [14], 6.07 10^5/M; in the data set on Glycine max [15], 1.33 10^5/M. The deltaH in [16] is -10.5 kcal/mol. In addition, the deltaG in [17] is -5.02 kcal/mol; in data set [18], -7.88 kcal/mol; in the data set with Glycine max [19], -7 kcal/mol.
